In paper PMC7238799 (Pulmonary Circulation, 2020):

Experiments:
[1] = system: healthy subjects; assay: Multiple ascending dose; type: in vivo, human
Method in brief: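 Subjects on test compound or placebo were domiciled up to 31 days (QD Cohorts 1–2) or 34 days (BID Cohort 3), with a 48-h drug-free follow-up. Monitoring at multiple time points covered adverse events, vital signs, 12-lead ECG with intensive ECG monitoring in all cohorts, and safety labs (serum chemistry, hematology, urinalysis). Data were summarized descriptively by treatment group.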

[2] = system: prostacyclin (IP) receptor; conditions: cited from earlier work
[3] = Cohort 3, BID, all dose levels, n = 20
[4] = Cohorts 1 and 2, QD, all dose levels, n = 20

In the case of O=C(O)COC[C@H]1CC[C@H](COC(=O)N(c2ccccc2)c2ccc(Cl)cc2)CC1 [ralinepag], the “Diarrhea, subjects (%)” value [1, 3] is reported as 7 (35%), the “Dizziness, subjects (%)” value [1, 3] is reported as 9 (45%) and the “Dry mouth, subjects (%)” value [1, 3] is reported as 2 (10%). The “Eructation, subjects (%)” value [1, 3] was 0, the “Fatigue, subjects (%)” value [1, 3] was 3 (15%) and the “Feeling hot, subjects (%)” value [1, 3] was 2 (10%). The “Flatulence, subjects (%)” value [1, 3] was 0, the “Flushing, subjects (%)” value [1, 3] was 3 (15%) and the “Headache, subjects (%)” value [1, 3] was 17 (85%). For the same compound, the “Hordeolum, subjects (%)” value [1, 3] was 0, the “Muscle tightness, subjects (%)” value [1, 3] was 2 (10%) and the “Muscular weakness, subjects (%)” value [1, 3] was 2 (10%). For the same compound, the “Myalgia, subjects (%)” value [1, 3] was 9 (45%), the “Nausea, subjects (%)” value [1, 3] was 9 (45%) and the “Non-cardiac chest pain, subjects (%)” value [1, 3] was 0. For the same compound, the “Number of AEs reported” value [1, 3] was 196, the “Ocular hyperemia, subjects (%)” value [1, 3] was 3 (15%) and the “Oropharyngeal pain, subjects (%)” value [1, 3] was 1 (5%). The “Pain in extremity, subjects (%)” value [1, 3] was 0, the “Pain in jaw, subjects (%)” value [1, 3] was 13 (65%) and the “Palpitations, subjects (%)” value [1, 3] was 5 (25%). For the same compound, the “Paraesthesia, subjects (%)” value [1, 3] was 4 (20%), the “Pruritus, subjects (%)” value [1, 3] was 2 (10%) and the “Restless leg syndrome, subjects (%)” value [1, 3] was 2 (10%). For the same compound, the “Somnolence, subjects (%)” value [1, 3] was 2 (10%), the “Total (%) subjects with at least one AE” value [1, 3] was 19 (95.0%) and the “Total (%) subjects with at least one SAE” value [1, 3] was 0 (0%). The “Tremor, subjects (%)” value [1, 3] was 1 (5.0%), the “Vomiting, subjects (%)” value [1, 3] was 3 (15%) and the “Abdominal distention, subjects (%)” value [1, 4] was 2 (10%). For the same compound, the “Abdominal pain, subjects (%)” value [1, 4] was 6 (30%), the “Acne, subjects (%)” value [1, 4] was 0 and the “Application site dermatitis, subjects (%)” value [1, 4] was 6 (30%). For the same compound, the “Arthralgia, subjects (%)” value [1, 4] was 0, the “Asthenia, subjects (%)” value [1, 4] was 2 (10%) and the “Back pain, subjects (%)” value [1, 4] was 1 (5%). The “Chapped lips, subjects (%)” value [1, 4] was 0, the “Chest pain, subjects (%)” value [1, 4] was 1 (5%) and the “Chromaturia, subjects (%)” value [1, 4] was 0. For the same compound, the “Constipation, subjects (%)” value [1, 4] was 6 (30%), the “Decreased appetite, subjects (%)” value [1, 4] was 4 (20%) and the “Dermatitis contact, subjects (%)” value [1, 4] was 0. For the same compound, the “Diarrhea, subjects (%)” value [1, 4] was 5 (25%), the “Dizziness, subjects (%)” value [1, 4] was 5 (25%) and the “Dry mouth, subjects (%)” value [1, 4] was 0. The “Eructation, subjects (%)” value [1, 4] was 3 (15%), the “Fatigue, subjects (%)” value [1, 4] was 2 (10%) and the “Feeling hot, subjects (%)” value [1, 4] was 2 (10%). The “Flatulence, subjects (%)” value [1, 4] was 2 (10%), the “Flushing, subjects (%)” value [1, 4] was 7(35%) and the “Headache, subjects (%)” value [1, 4] was 19 (95%). The “Hordeolum, subjects (%)” value [1, 4] was 3 (15%), the “Muscle tightness, subjects (%)” value [1, 4] was 0 and the “Muscular weakness, subjects (%)” value [1, 4] was 1 (5%). For the same compound, the “Myalgia, subjects (%)” value [1, 4] was 6 (30%), the “Nausea, subjects (%)” value [1, 4] was 17 (85%) and the “Non-cardiac chest pain, subjects (%)” value [1, 4] was 2 (10%). For the same compound, the “Number of AEs reported” value [1, 4] was 230, the “Ocular hyperemia, subjects (%)” value [1, 4] was 0 and the “Oropharyngeal pain, subjects (%)” value [1, 4] was 2(10%). For the same compound, the “Pain in extremity, subjects (%)” value [1, 4] was 3 (15%), the “Pain in jaw, subjects (%)” value [1, 4] was 13 (65%) and the “Palpitations, subjects (%)” value [1, 4] was 4 (20%). For the same compound, the “Paraesthesia, subjects (%)” value [1, 4] was 1 (5%), the “Pruritus, subjects (%)” value [1, 4] was 1 (5.0%) and the “Restless leg syndrome, subjects (%)” value [1, 4] was 1 (5%). For the same compound, the “Somnolence, subjects (%)” value [1, 4] was 3 (15%), the “Total (%) subjects with at least one AE” value [1, 4] was 20 (100%) and the “Total (%) subjects with at least one SAE” value [1, 4] was 1 (5.0%). The “Tremor, subjects (%)” value [1, 4] was 2 (10%), the “Vomiting, subjects (%)” value [1, 4] was 12 (60%) and the “Subjects withdrawn from the study due to AEs” value ([1]; Cohorts 1 and 2, receiving ralinepag) was “three”. The Tolerability versus dose ([1]; QD (up to 400 µg) or BID (up to 70 µg) dosing) was “tolerability decreasing with increasing dose”, the “QT prolongation (12-lead Holter ECG, high-precision QT analysis)” value ([1]; QD and BID dose ranges evaluated) was “not likely to be associated with QT prolongation” and the Serious adverse event ([1]; one subject, 50 µg QD, Cohort 2, possibly related to study medication) was “SAE of atrial fibrillation considered moderate in intensity”. For the same compound, the “Maximal cAMP stimulation (efficacy percentage relative to iloprost)” value [2] was 67%, the “Type of IP receptor agonism” value [2] was “strong partial agonist” and the “Functional potency relative to ACT-333679” value ([2]; greater potency than selexipag active metabolite) was 6–8 fold.
